Assay [1] has as its system A549. Put plainly: Cytotoxicity against human A549 cells assessed as formation of shortened aggregates of mirotube bundles at 5 uM by immuno-fluorescent microscopy. The assay is classed as functional, cell-based. The method, boiled down:
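A549 cells were treated with compound at the concentration given in the line, then fixed with polyformaldehyde. Microtubules were stained with primary mouse anti-α-tubulin and a secondary Alexa 488-labelled rabbit anti-mouse antibody. Cells were examined by immunofluorescence microscopy for microtubule bundles and shortened aggregates.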

In assay [2] the test system is A549. Put plainly: Cytotoxicity against human A549 cells. Type of assay: functional, cell-based.
The species entered for assay [3] is Bos taurus. Description: Induction of bovine tubulin polymerization relative to taxol. Set-up: concentration or dose not given beside the values.
The species entered for assay [4] is Bos taurus. Put plainly: Induction of bovine tubulin aggregation by SDS-PAGE. In a few lines:
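Sedimentation assay using tubulin purified from bovine brain, incubated with compound. Pellets were resolved by SDS–PAGE. Pelleted tubulin was expressed relative to the amount pelleted after incubation with taxol, set as 100%. DMSO served as the negative control.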

Assay [5] is filed under the species Bos taurus. Description: Induction of bovine tubulin aggregation by electron microscopy using uranyl acetate staining. The method, boiled down: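 Tubulin purified from bovine brain was incubated with compound. Samples were negatively stained with uranyl acetate and examined by electron microscopy for aggregates.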

Calls of active or inactive are those of the source. The calls are words filed in the database; no cut-off is given here.

In general, IC50 refers to the point on the concentration scale where inhibition reaches its midpoint. As to `COc1cc2c(c(OC)c1OC)-c1ccc(OC)c(=O)cc1[C@@H](NC(=O)CCCCCC(=O)OC1C3CC4CC1CC(OC(=O)[C@H](O)[C@@H](NC(=O)OC(C)(C)C)c1ccccc1)(C4)C3)CC2` (mixture of isomers), the result in the assay with A549 [1] was Active. In the assay on A549 [2], the half-maximal inhibitory concentration (IC50) is 0.0006 µM.

For the compound `CC(C)(C)OC(=O)N[C@@H](c1ccccc1)[C@@H](O)C(=O)OC12CC3CC(C1)CC(C(=O)OC1COC1)(C3)C2`, the Activity in the assay listed under Bos taurus [3] amounted to 27.1%. Moreover, the result in the assay filed under Bos taurus [4] and in the assay listed under Bos taurus [5] was Active. Moreover, the IC50 with A549 [2] was determined as 2.5 µM.

In turn, `O=C(CCNC(=O)c1ccccc1)OC12CC3CC(CC(C3)C1)C2` gave an Activity in the assay filed under Bos taurus [3] of 32.9%. The result in the assay filed under Bos taurus [4] was Active.

`CC(=O)O[C@H]1C(=O)[C@@]2(C)[C@H]([C@H](OC(=O)c3ccccc3)[C@]3(O)C[C@H](OC(=O)[C@H](O)[C@@H](NC(=O)c4ccccc4)c4ccccc4)C(C)=C1C3(C)C)[C@]1(OC(C)=O)CO[C@@H]1C[C@@H]2O` [PACLITAXEL] yielded an IC50 in the assay on A549 [2] of 0.002 µM.

Compound `O=C(N[C@@H](c1ccccc1)[C@@H](O)C(=O)OC12CC3CC(C1)C(OC(=O)c1ccccc1)C(C3)C2)c1ccccc1` (mixture of isomers) registered an Activity in the assay filed under Bos taurus [3] of 32.3%. Also, the result in the assay filed under Bos taurus [4] and in the assay filed under Bos taurus [5] was Active. In addition, the IC50 in the assay with A549 [2] was determined as 9.5 µM.

Turning to `CC(C)(C)OC(=O)N[C@@H](c1ccccc1)[C@@H](O)C(=O)O[C@H]1C[C@H]2C[C@@H](C1)C[C@@H](C(=O)OC1COC1)C2`, in the assay filed under Bos taurus [3], the Activity was 25.3%. Moreover, in the assay listed under Bos taurus [4], the outcome was Active. This compound gave a half-maximal inhibitory concentration (IC50) with A549 [2] of 3.8 µM.

The compound `O=C(N[C@@H](c1ccccc1)[C@@H](O)C(=O)OC12CC3CC(CC(C3)C1)C2)c1ccccc1` came in with an Activity in the assay filed under Bos taurus [3] of 57.1%. Also, the outcome in the assay listed under Bos taurus [4] and in the assay listed under Bos taurus [5] was Active. Also, the IC50 in the assay with A549 [2] was found to be 5.6 µM.

The values above are taken from ChEMBL document CHEMBL1158186, “Design, synthesis, and bioactivity of putative tubulin ligands with adamantane core” (Bioorg Med Chem Lett, 2008).
